Measurements: ChEMBL document CHEMBL1126645, “Nonsymmetrical bipiperidyls as inhibitors of vesicular acetylcholine storage” (J Med Chem, 1993)
pIC50: −log10 of the molar value.

Molecular target: T1, Vesicular acetylcholine transporter (Torpedo californica, UniProt P81721)
T1 sequence (P81721 whole entry): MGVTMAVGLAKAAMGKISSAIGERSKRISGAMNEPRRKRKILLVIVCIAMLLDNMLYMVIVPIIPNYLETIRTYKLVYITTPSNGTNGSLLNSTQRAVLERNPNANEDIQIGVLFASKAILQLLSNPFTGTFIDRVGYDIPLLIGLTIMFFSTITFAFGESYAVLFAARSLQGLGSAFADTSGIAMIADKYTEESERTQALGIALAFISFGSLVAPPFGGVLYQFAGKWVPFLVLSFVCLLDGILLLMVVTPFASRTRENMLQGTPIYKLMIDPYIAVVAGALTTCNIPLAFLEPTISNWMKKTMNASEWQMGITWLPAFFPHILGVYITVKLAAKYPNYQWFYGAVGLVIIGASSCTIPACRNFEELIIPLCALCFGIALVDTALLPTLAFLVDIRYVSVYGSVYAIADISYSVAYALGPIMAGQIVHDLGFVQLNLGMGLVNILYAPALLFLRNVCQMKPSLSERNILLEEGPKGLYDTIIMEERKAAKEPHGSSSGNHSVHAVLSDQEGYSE
Test: Inhibition of [3H]- vesamicol binding to synaptic vesicles preparation from the electric organ of Torpedo californica
Parameters: species or system Tetronarce californica
Procedure, shortened: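 Run without ATP and without acetylcholine. Each drug concentration tested in duplicate, with variation below 5%. Other assay details follow an earlier published protocol.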

pIC50 | Structure (SMILES)
7.51 | O[C@@H]1CCN(Cc2cccc(F)c2)C[C@H]1N1CCC(c2ccccc2)CC1
7.60 | O[C@@H]1CCN(Cc2ccc(Br)cc2)C[C@H]1N1CCC(c2ccccc2)CC1
7.66 | Cc1cccc(CN2CC[C@@H](O)[C@H](N3CCC(c4ccccc4)CC3)C2)c1
7.60 | Cc1ccccc1CN1CC[C@@H](O)[C@H](N2CCC(c3ccccc3)CC2)C1
7.66 | O[C@@H]1CCN(Cc2ccccc2Br)C[C@H]1N1CCC(c2ccccc2)CC1
7.68 | O[C@@H]1CCN(Cc2cccc(Br)c2)C[C@H]1N1CCC(c2ccccc2)CC1
7.62 | Cc1ccc(CN2CC[C@@H](O)[C@H](N3CCC(c4ccccc4)CC3)C2)cc1
7.52 | O[C@@H]1CCN(Cc2ccccc2)C[C@H]1N1CCC(c2ccccc2)CC1

The remaining lines, values behind:

Structure (SMILES) | pIC50
O=C(c1ccccc1)N1CC[C@@H](N2CCC(c3ccccc3)CC2)[C@H](O)C1 | 5.72
O[C@@H]1CCN(Cc2ccccc2F)C[C@H]1N1CCC(c2ccccc2)CC1 | 7.38
O[C@@H]1CN(Cc2ccccc2)CC[C@H]1N1CCC(c2ccccc2)CC1 | 7.08
O[C@@H]1CN(Cc2ccccc2Br)CC[C@H]1N1CCC(c2ccccc2)CC1 | 7.26
O=C(c1ccccc1)N1CC[C@@H](O)[C@H](N2CCC(c3ccccc3)CC2)C1 | 7.47
O=C(c1ccccc1I)N1CC[C@@H](O)[C@H](N2CCC(c3ccccc3)CC2)C1 | 6.60
O[C@@H]1CNCC[C@H]1N1CCC(c2ccccc2)CC1 | 5.30
O=[N+]([O-])c1ccc(N2CC[C@@H](O)[C@H](N3CCC(c4ccccc4)CC3)C2)cc1 | 6.54
O[C@@H]1CCNC[C@H]1N1CCC(c2ccccc2)CC1 | 5.54
O[C@@H]1CN(Cc2ccc(Br)cc2)CC[C@H]1N1CCC(c2ccccc2)CC1 | 6.51
O=C(c1cccc(I)c1)N1CC[C@@H](O)[C@H](N2CCC(c3ccccc3)CC2)C1 | 7.41
O[C@@H]1CCN(Cc2ccc(F)cc2)C[C@H]1N1CCC(c2ccccc2)CC1 | 7.85
O[C@@H]1CCN(Cc2cccc(I)c2)C[C@H]1N1CCC(c2ccccc2)CC1 | 7.59
O=C(c1ccc(I)cc1)N1CC[C@@H](O)[C@H](N2CCC(c3ccccc3)CC2)C1 | 7.66
